ChEMBL document CHEMBL3739420, “Benzoxazolone Carboxamides as Potent Acid Ceramidase Inhibitors: Synthesis and Structure-Activity Relationship (SAR) Studies” (J Med Chem, 2015)
The source made the active and inactive calls. No cut-off for these calls is given here.

Experiments:
[1] = Stability in 1 % DMSO containing phosphate-buffered solution assessed as half life at 10 uM at pH 7.4 under shaking by UPLC method; format: physicochemical; conditions: for half-life at 10 µM: phosphate-buffered solution, pH 7.4; for t1/2: buffer, pH 7.4, 10 µM
Procedure, shortened: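 Compound incubated at 10 μM in PBS pH 7.4; half-life derived by fitting the decay profile.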

[2] = Chemical stability in AC assay buffer at 10 uM at pH 4.5 under shaking by UPLC method; format: physicochemical; conditions: pH 4.5, 10 µM
Acid ceramidase = target: T1, Acid ceramidase (Homo sapiens, UniProt Q13510); assay: Inhibition of recombinant human acid ceramidase expressed in HEK293 cells using N-[(1S,2R)-2-hydroxy-1-(hydroxymethyl)-4-(2-oxochromen-7-yl)-oxybutyl]dodecanamide substrate preincubated for 10 mins; format: cell-based
T1 sequence (Q13510 whole entry): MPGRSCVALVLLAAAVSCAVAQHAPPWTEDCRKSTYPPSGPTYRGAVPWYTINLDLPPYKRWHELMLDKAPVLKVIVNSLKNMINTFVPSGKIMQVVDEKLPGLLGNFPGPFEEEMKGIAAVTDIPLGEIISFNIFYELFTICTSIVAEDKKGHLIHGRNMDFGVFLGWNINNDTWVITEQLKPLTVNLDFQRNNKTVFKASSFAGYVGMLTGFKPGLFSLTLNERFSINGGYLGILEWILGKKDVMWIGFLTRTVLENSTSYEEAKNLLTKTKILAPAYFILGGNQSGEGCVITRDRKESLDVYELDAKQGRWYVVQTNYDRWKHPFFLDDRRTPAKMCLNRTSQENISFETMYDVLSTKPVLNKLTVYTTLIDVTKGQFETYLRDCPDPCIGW
Procedure, shortened: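 AC-enriched lysosomal lysate from HEK293 cells stably expressing human AC, preincubated 10 min with compound. Coumarin-linked dodecanamide substrate then added at 5 μM final and incubated 3 h at 37 °C. Reaction stopped with MeOH, then NaIO4 at pH 10.6 for 2 h at 37 °C in the dark; umbelliferone fluorescence read at 355/460 nm. IC50 from nonlinear regression; mean of ≥2 determinations.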

[3] = target: T2, Acid ceramidase (Homo sapiens) (UniProt Q13510); assay: Inhibition of recombinant human acid ceramidase expressed in HEK293 cells at 5 uM using N-[(1S,2R)-2-hydroxy-1-(hydroxymethyl)-4-(2-oxochromen-7-yl)-oxybutyl]dodecanamide substrate preincubated for 10 mins; format: cell-based
T2 sequence (whole entry): T1 sequence (Q13510 whole entry)

Mus musculus [4] = assay: Inhibition of acid ceramidase in C57BL/6 mouse lung assessed as decrease in sphingosine level at 10 mg/kg, ip after 3 hrs by LC-MS method; format: functional, organism-based
Mus musculus [5] = assay: Inhibition of acid ceramidase in C57BL/6 mouse lung at 10 mg/kg, ip after 24 hrs by bicinchoninic acid based protein assay; format: functional, organism-based
Procedure, shortened: (§1)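 Male C57BL/6 mice dosed ip at 10 mg/kg in 15% PEG/15% Tween-80/70% saline; lung and cerebral cortex collected 30 min–24 h after dosing. Lysosomal extracts were prepared by sonication and differential centrifugation, then incubated at pH 4.5 with 50 μM C12-ceramide for 1 h at 37 °C. Lauric acid product measured by UPLC–MS with an internal standard; activity expressed as % of vehicle; n = 6.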

Mus musculus [6] = assay: Inhibition of acid ceramidase in C57BL/6 mouse cerebral cortex at 10 mg/kg, ip after 24 hrs by bicinchoninic acid based protein assay; format: functional, organism-based; procedure, shortened: as §1
Mus musculus [7] = assay: Inhibition of acid ceramidase in C57BL/6 mouse cerebral cortex assessed as changes in sphingolipid level at 10 mg/kg, ip by LC-MS method; format: functional, organism-based
Mus musculus [8] = assay: Inhibition of acid ceramidase in C57BL/6 mouse lung assessed as increase in ceramide level at 10 mg/kg, ip upto 6 hrs by LC-MS method; format: functional, organism-based
Mus musculus [9] = assay: Inhibition of acid ceramidase in C57BL/6 mouse lung assessed as increase in dihydroceramide level at 10 mg/kg, ip upto 6 hrs by LC-MS method; format: functional, organism-based
Mus musculus [10] = assay: Inhibition of acid ceramidase in C57BL/6 mouse lung assessed as decrease in sphingosine-1-phosphate level at 10 mg/kg, ip after 3 hrs by LC-MS method; format: functional, organism-based

## O=C(NCCCCc1ccccc1)n1c(=O)oc2cc(-c3ccc(F)cc3)ccc21
[1]
  half-life at 10 µM: > 5 h

## O=C(NCCCCc1ccccc1)n1c(=O)oc2cc([N+](=O)[O-])ccc21
[2]
  Stability: Stable

## O=C(NCCCCc1ccccc1)n1c(=O)oc2ccc(F)cc21
Acid ceramidase; read-out: IC50
  IC50: 12 nM

## CN(CCNC(=O)n1c(=O)oc2ccccc21)Cc1ccccc1
[3]
  inhibition: inactive

## O=C(NCCCCc1ccc2ccccc2c1)n1c(=O)oc2ccccc21
Acid ceramidase; read-out: IC50
  IC50: 71 nM

## O=C(c1ccccc1)c1ccc2c(c1)oc(=O)n2C(=O)NCCCCc1ccccc1
[2]
  Stability: Stable
[1]
  half-life at 10 µM: 1.63 h

## O=C(NCCOCc1ccccc1)n1c(=O)oc2ccccc21
Acid ceramidase; read-out: IC50
  IC50: 649 nM

## O=C(NCCCCc1ccccc1)n1c(=O)oc2cc(Cl)ccc21
Mus musculus [4]
  inhibition: Active
Mus musculus [5]
  inhibition: Active
[2]
  Stability: Stable
Mus musculus [6]
  inhibition: Active
Mus musculus [7]
  inhibition: inactive
Mus musculus [8]
  inhibition: Active
Mus musculus [9]
  inhibition: Active
[1]
  half-life at 10 µM: 0.967 h
Mus musculus [10]
  inhibition: Active

## O=C(NCCCCc1ccccc1)n1c(=O)oc2cc(-c3ccccc3)ccc21
[1]
  half-life at 10 µM: > 5 h

## O=C(NCCCCc1ccccc1)n1c(=O)oc2cc(F)ccc21
Acid ceramidase; read-out: IC50
  IC50: 31 nM

## O=C(NCCCCc1ccccc1)n1c(=O)oc2c(-c3ccccc3)cccc21
[1]
  half-life at 10 µM: > 5 h

## O=C(NCCCCc1ccccc1)n1c(=O)oc2cccc(Br)c21
Acid ceramidase; hek293
  IC50: ND(Unstable)

## O=C(NCCCCc1ccccc1)n1c(=O)oc2cc(Cl)c(Cl)cc21
[1]
  half-life at 10 µM: 0.917 h

## O=C(c1ccc(Cl)cc1)c1ccc2c(c1)oc(=O)n2C(=O)NCCCCc1ccccc1
[2]
  Stability: Stable
[1]
  half-life at 10 µM: 4.57 h

## Cc1ccc(CCCCNC(=O)n2c(=O)oc3ccccc32)cc1
Acid ceramidase; read-out: IC50
  IC50: 25 nM

## O=C(NCCCCc1ccccc1)n1c(=O)oc2ccc(C(F)(F)F)cc21
Acid ceramidase; read-out: IC50
  IC50: 18 nM

## O=C(NCCCCc1ccccc1)n1c(=O)oc2ccccc21
[1]
  t1/2: 0.75 h

## O=C(NCCCCc1ccccc1)n1c(=O)oc2ccc(-c3ccc(F)cc3)cc21
[1]
  half-life at 10 µM: > 5 h

## O=C(NCCSCc1ccccc1)n1c(=O)oc2ccccc21
Acid ceramidase; read-out: IC50
  IC50: 65 nM

## O=C(NCCCCc1cccs1)n1c(=O)oc2ccccc21
Acid ceramidase; read-out: IC50
  IC50: 37 nM

## COc1ccc(-c2ccc3oc(=O)n(C(=O)NCCCCc4ccccc4)c3c2)cc1
[1]
  half-life at 10 µM: 2.93 h
Acid ceramidase; read-out: IC50
  IC50: 67 nM

## O=C(NCCCCc1ccccc1)n1c(=O)oc2ccc(Cl)cc21
Acid ceramidase; read-out: IC50
  IC50: 15 nM

## O=C(NCCCCc1ccccc1)n1c(=O)oc2cccc(-c3ccccc3)c21
[1]
  half-life at 10 µM: 0.117 h

## O=C(NCCCCc1ccccc1)n1c(=O)oc2ccc(-c3ccccc3)cc21
[2]
  Stability: Stable
[1]
  half-life at 10 µM: 4.93 h
Acid ceramidase; read-out: IC50
  IC50: 42 nM

## O=C(NCCc1ccccc1)n1c(=O)oc2ccccc21
Acid ceramidase; read-out: IC50
  IC50: 121 nM

## O=C(c1ccccc1)c1ccc2oc(=O)n(C(=O)NCCCCc3ccccc3)c2c1
Acid ceramidase; read-out: IC50
  IC50: 24 nM

## O=C(NCCCCc1ccc([N+](=O)[O-])cc1)n1c(=O)oc2ccccc21
Acid ceramidase; read-out: IC50
  IC50: 312 nM

## O=C(NCCCCCCc1ccccc1)n1c(=O)oc2ccccc21
Acid ceramidase; read-out: IC50
  IC50: 51 nM

## Cc1cccc2oc(=O)n(C(=O)NCCCCc3ccccc3)c12
Acid ceramidase; hek293
  IC50: ND(Unstable)

## COc1ccc(-c2ccc3c(c2)oc(=O)n3C(=O)NCCCCc2ccccc2)cc1
[1]
  half-life at 10 µM: 2.2 h

## O=C(NCCCCc1ccccc1)n1c(=O)oc2ccc([N+](=O)[O-])cc21
[2]
  Stability: Stable

## O=C(NCCCCc1ccccc1)n1c(=O)oc2cc(Br)ccc21
[1]
  t1/2: 0.4 h
Acid ceramidase; hek293, read-out: IC50
  IC50: 31 nM
